Results: ChEMBL document CHEMBL4152257, “Discovery of novel β-carboline/acylhydrazone hybrids as potent antitumor agents and overcome drug resistance” (Eur J Med Chem, 2018)

Legend:
MDA-MB-231 = assay: Antiproliferative activity against human MDA-MB-231 cells at 1 uM after 48 to 72 hrs by MTT assay relative to control; format: functional
Method in brief: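 Single-concentration screen in the MTT proliferation assay: log-phase cells seeded and allowed to adhere, exposed to compound at 1 µM for 48 h or 72 h, MTT added for 2-3 h, formazan dissolved in DMSO; percent inhibition versus control.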

A2780/Taxol = assay: Antiproliferative activity against human A2780T cells after 48 to 72 hrs by MTT assay; format: functional, cell-based
Method in brief: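 Cells in log phase seeded and allowed to adhere, then exposed to graded compound concentrations for 48 h or 72 h; MTT added for a further 2-3 h, formazan dissolved in DMSO. IC50 taken from dose-response curves; mean ± SD of at least three independent experiments.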

MCF7 = assay: Induction of apoptosis in human MCF7 cells assessed as late apoptotic cells at 100 uM after 48 hrs by annexin V-FITC/PI dual staining based flow cytometry (reference value: 11.1%); format: functional
NCI/ADR-RES = assay: Induction of apoptosis in human MCF7/ADR cells assessed as late apoptotic cells at 10 uM after 48 hrs by annexin V-FITC/PI dual staining based flow cytometry (reference value: 5.02%); format: functional
Mus musculus = assay: Toxicity in athymic nude Balb/C mouse xenografted with human H460 cells assessed as effect on feeding behaviour at 100 mg/kg, po administered 3 times per week measured every 2 days; format: organism-based; settings: in vivo, 48 h
Method in brief: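 Nude mice, 5-to-6-week-old females, given 5 × 10^6 H460 cells sc in right flank in HBSS; at 100 mm3 tumour volume randomized, 6 per group. Vehicle; oral 100 mg/kg three times weekly; or ip 30 mg/kg once weekly. Toxicity signs and mortality observed daily; body weight measured every 2 days.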

IC50 (A2780/Taxol): 3.99 µM
SMILES: N#Cc1ccc(COc2cccc(/C=N/NC(=O)c3cc4c(cn3)[nH]c3ccccc34)c2)cc1
inhibition at 1 µM (MDA-MB-231): 29.6%
Activity (MCF7): 38.9%
Activity (NCI/ADR-RES): 19.1%
Activity (Mus musculus): Non-Toxic
